Assay results from ChEMBL document CHEMBL4665829, “Synthesis, Structure-Activity Relationship, and Antimalarial Efficacy of 6-Chloro-2-arylvinylquinolines” (J Med Chem, 2020).
Active and inactive are the calls of the source. The rule behind the calls is not given here.

Assays:
Plasmodium falciparum [1] = assay: Antiplasmodial activity against chloroquine-resistant Plasmodium falciparum Dd2 infected in human erythrocytes assessed as reduction in microbial growth after 72 hrs by SYBR green I staining based fluorescence assay; format: functional, organism-based; settings: Dd2, Erythrocyte
Outline: (§1)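 SYBR Green I assay: twofold serial dilutions on P. falciparum cultures at 1% parasitemia, 1% hematocrit, 37 °C, 5% CO₂, 72 h, max 0.1% DMSO. DMSO and CQ as growth and inhibition controls. Plates frozen at −80 °C, thawed, lysed in Tris/saponin/EDTA/Triton buffer with 0.01% SYBR Green I, 1 h dark at room temperature. Fluorescence read at 485 ex/530 em. EC50 by nonlinear dose–response fit.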

Plasmodium falciparum [2] = assay: Antiplasmodial activity against chloroquine-sensitive Plasmodium falciparum 3D7 infected in human erythrocytes assessed as reduction in microbial growth after 72 hrs by SYBR green I staining based fluorescence assay; format: functional, organism-based; settings: for EC50: 3D7, Erythrocyte; outline: as §1
[3] = Resistant index, ratio of EC50 for antiplasmodial activity against chloroquine-resistant Plasmodium falciparum Dd2 to antiplasmodial activity against chloroquine-sensitive Plasmodium falciparum 3D7; format: functional
HepG2 = assay: Cytotoxicity against human HepG2 cells assessed as reduction in cell viability after 48 hrs by MTS assay; format: cell-based; settings: HepG2, 48 h
Outline: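 HepG2 cells were seeded at 2250 per well and grown 24 h at 37 °C, 5% CO₂. Serial dilutions starting at 25 μM were added for a further 48 h. MTS was then added for 3 h at 37 °C and absorbance read at 490 nm. EC₅₀ came from nonlinear dose–response fits.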

[4] = Selectivity index, ratio of EC50 for cytotoxicity against human HepG2 cells to antiplasmodial activity against chloroquine-resistant Plasmodium falciparum Dd2; format: toxicity, cell-based; settings: read-out: Ratio EC50
[5] = Intrinsic clearance in mouse liver microsomes assessed as parent compound at 1 uM after 60 mins in presence of NADPH by LC-MS analysis; format: ADME, Microsome
Outline: (§2)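 Mouse liver microsomes (0.5 mg/mL final protein) in 0.1 M phosphate, pH 7.4, with compound at 1 μM, 37 °C with shaking. Aliquots were quenched in cold acetonitrile and centrifuged; LC–MS gave parent peak area at 60 min relative to 0 min.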

[6] = Half life in mouse liver microsomes at 1 uM after 60 mins in presence of NADPH by LC-MS analysis; format: ADME, Microsome; settings: 1 h; outline: as §2
[7] = Stability of compound in mouse liver microsomes assessed as parent compound remaining at 1 uM after 60 mins in presence of NADPH by LC-MS analysis; format: ADME, Microsome; settings: 1 h; outline: as §2
Plasmodium falciparum [8] = assay: Antiplasmodial activity against synchronous gametocyte early stage of Plasmodium falciparum 3D7 harboring luc7 incubated for 72 hrs by ONE-Glo luciferase assay; format: functional, organism-based; settings: 3D7, 72 h
Outline: (§3)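 Gametocytes of P. falciparum 3D7 luc7 induced by nutrient starvation, cultured in heparin medium to remove asexual stages, Percoll-purified as early (II–III) or late (IV–V) stage. 50,000 gametocytes/well exposed 72 h to a 19-point gradient, 0.038 nM–10 μM. ONE-Glo luciferase read after 5 min. EC50 by nonlinear curve fit; three experiments.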

Plasmodium falciparum [9] = assay: Antiplasmodial activity against synchronized chloroquine-resistant Plasmodium falciparum Dd2 reduction in microbial growth at 50 nM treated with compound at 42 hrs post infection measured after 12 hrs by YOYO-1 staining-based flow cytometric analysis; format: functional, organism-based
Outline: (§4)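 Dd2 cultures tightly synchronized by magnetic separation and sorbitol were dosed at 5 × EC50 at 6, 18, 30 or 42 h post-invasion. Controls: DHA 50 nM, atovaquone 6.6 nM, DMSO 0.1%. Sampled every 12 h for Giemsa thin smears and for flow cytometry: glutaraldehyde/paraformaldehyde fixation, Triton permeabilization, RNAse, 500 nM YOYO-1, 500,000 events/sample. Three independent biological replicates.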

Plasmodium falciparum [10] = assay: Parasiticidal activity against chloroquine-resistant Plasmodium falciparum Dd2 infected in RBC assessed as reduction in parasitemia at 50 nM incubated for 6 to 48 hrs followed by compound washout and then incubated for 96 hrs by Giemsa staining based microscopic analysis; format: functional, organism-based; settings: time hrs 6-48
Outline: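 Controls: 0.15% DMSO, DHA 50 nM, atovaquone 6.6 nM. Drug removed by three RPMI washes, then parasitemia followed daily for 96 h by Giemsa thin smears. Three independent biological replicates.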

Plasmodium falciparum [11] = assay: Antiplasmodial activity against synchronous gametocyte late stage of Plasmodium falciparum 3D7 harboring luc7 incubated for 72 hrs by ONE-Glo luciferase assay; format: functional, organism-based; settings: 3D7, 72 h; outline: as §3
Plasmodium falciparum [12] = assay: Antiplasmodial activity against synchronized chloroquine-resistant Plasmodium falciparum Dd2 reduction in microbial growth at 50 nM treated with compound at 42 hrs post infection measured after 12 hrs by Giemsa staining-based microscopic analysis; format: functional, organism-based; outline: as §4
[13] = Drug level in mouse liver microsomes treated with 6-chloro-N-(4-morpholinobutyl)-2-(2-(pyridin-4-yl)vinyl)quinolin-4-amine measured up to 60 mins by LC-MS analysis; format: ADME, Microsome; settings: 1 h
Outline: (§5)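 Microsomal incubations: mouse liver microsomes at 0.5 mg/mL, 1 μM compound, pH 7.4 phosphate, 37 °C, NADPH-regenerating system. The metabolite mixture was analysed by LC–MS after 15, 30 and 60 min.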

[14] = Drug level in mouse liver microsomes treated with N1,N1-diethyl-N4-(6-methoxy-2-(4-nitrostyryl)quinolin-4-yl)pentane-1,4-diamine measured up to 60 mins by LC-MS analysis; format: ADME, Microsome; settings: 1 h; outline: as §5
[15] = Drug level in mouse liver microsomes treated with N1-(6-chloro-2-(4-fluorostyryl)quinolin-4-yl)-N2,N2-dimethylethane-1,2-diamine measured up to 60 mins by LC-MS analysis; format: ADME, Microsome; settings: 1 h; outline: as §5

SMILES	EC50 (Plasmodium falciparum [1])	Ratio EC50 [3]	EC50 (HepG2)	selectivity ratio [4]	CLH [5]	EC50 (Plasmodium falciparum [2])	t1/2 [6]	Stabilty [7]	further results
COc1ccc2nc(/C=C/c3ccc(OC)c(OC)c3)cc(NCCN(C)C)c2c1	187 nM	> 1.3							Activity (Plasmodium falciparum [2]; Erythrocyte): Active
Fc1ccc(/C=C/c2cc(NCCCCN3CCOCC3)c3cc(Cl)ccc3n2)cc1F	25.5 nM	0.9	10400 nM	241	53.7 µL/min/mg	27.6 nM	25.8 min	19.9%	
CN(C)CCNc1cc(/C=C/c2cccc(F)c2)nc2ccc(Cl)cc12	5.9 nM	0.3	4780 nM	810	32.1 µL/min/mg	23 nM	43.2 min	38.2%	
CN(C)CCNc1cc(/C=C/C2CCCCC2)nc2ccc(Cl)cc12	394 nM	> 1.3							
Fc1ccc(/C=C/c2cc(NCCCCN3CCOCC3)c3cc(Cl)ccc3n2)cc1	2.4 nM	0.3	3550 nM	1480	62.4 µL/min/mg	6.9 nM	22.2 min	15.4%	
C[C@H]1[C@@H](O)O[C@@H]2O[C@@]3(C)CC[C@H]4[C@H](C)CC[C@@H]1[C@@]24OO3 [ARTENIMOL]									EC50 (Plasmodium falciparum [8]): 17.4 nM; Activity (Plasmodium falciparum [9]): Active; Activity (Plasmodium falciparum [10]): Active; EC50 (Plasmodium falciparum [11]): 37.4 nM; Activity (Plasmodium falciparum [12]): Active
NCCCCNc1cc(/C=C/c2ccncc2)nc2ccc(Cl)cc12									Drug uptake [13]: Active
Fc1ccc(/C=C/c2cc(NCc3ccccn3)c3cc(Cl)ccc3n2)cc1	156 nM	0.6	19800 nM	127	21.2 µL/min/mg	248 nM	65.3 min	52.9%	
CCN(CC)CCCC(C)Nc1cc(/C=C/c2ccc([N+](=O)[O-])cc2)nc2ccc(O)cc12 (configuration not stated)									Drug uptake [14]: Active
CNCCNc1cc(/C=C/c2ccc(F)cc2)nc2ccc(Cl)cc12									Drug uptake [15]: Active
CN(C)CCNc1cc(/C=C/c2ccc(N(C)C)cc2)nc2ccc(Cl)cc12	88.3 nM	> 1.3							
CN(C)CCNc1cc(/C=C/c2ccncc2)nc2ccc(Cl)cc12	28.8 nM	0.5	6110 nM	212	62.2 µL/min/mg	56.6 nM	22.3 min	15.5%	
CN(C)CCNc1cc(/C=C/c2cc3ccccc3[nH]2)nc2ccc(Cl)cc12	95.9 nM	> 1.3							
CN1CCN(CCCCNc2cc(/C=C/c3ccncc3)nc3ccc(Cl)cc23)CC1	33.4 nM	0.9	8380 nM	251		36.1 nM			
